The list is not random: actives were taken first. Their share in the collection is about 4.6%.
TAAR1 agonist = agonists of human TAAR1; 0.99% of 360,000 active; CHO RD-HGA16 TAAR1, Fluo-8 calcium fluorescence; vehicle wells 0%, saturating PEA agonist 100%; activation, % at 3 µM; Q96RJ0;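 active = activation above the mean activation of all test compounds in the run plus 3 SD, cut at about 38% in these data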
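Test system: RD-HGA16 (CHO) cells co-expressing Gα16 and hTAAR1; dosing: one-point dosing at 3 µM (nominal); timing: 17-24 h seeding, 75 min 37 °C dye, 30 min RT; signal: kinetic Fluo-8 calcium fluorescence; read-out basis: % activation relative to PEA EC100 response; controls: DMSO and PEA EC100; replicates: n 1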
OX1R antag-1 = blocks the human orexin 1 receptor; O43613; CHO/OX1R cells, Fluo-8 calcium fluorescence, orexin A; inhibition, % at 5 µM; 0.43% of 330,000 active; AID 434989;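 active = inhibition above its plate's threshold, mean inhibition of all tested compounds on the plate plus 3 SD, cut at about 37% in these data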
Target sequence (O43613 whole entry, looked up): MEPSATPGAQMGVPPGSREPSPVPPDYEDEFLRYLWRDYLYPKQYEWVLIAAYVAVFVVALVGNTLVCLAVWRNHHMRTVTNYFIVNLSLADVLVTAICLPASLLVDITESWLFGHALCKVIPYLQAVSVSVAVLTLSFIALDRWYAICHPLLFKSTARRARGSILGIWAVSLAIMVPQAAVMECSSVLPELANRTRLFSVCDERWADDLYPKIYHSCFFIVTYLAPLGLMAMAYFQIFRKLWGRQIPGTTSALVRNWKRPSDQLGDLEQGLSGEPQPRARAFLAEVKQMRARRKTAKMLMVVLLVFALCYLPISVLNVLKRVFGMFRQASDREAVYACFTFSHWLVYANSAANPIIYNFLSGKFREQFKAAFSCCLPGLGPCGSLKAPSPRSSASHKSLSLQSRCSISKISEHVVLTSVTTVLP
CHO parental Ca = counter-screen for OX1R antagonists: effect in parental CHO cells. parental CHO-K1, ATP-induced calcium, Fluo-8 fluorescence. inhibition, % at 5.6 µM. 0.63% of 330,000 active. AID 463079;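 active = inhibition above that plate's mean sample inhibition plus 3 SD, cut at about 26% in these data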
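test system = CHO parental line | reagent = ATP stimulus | measured by = intracellular calcium via Fluo-8 no-wash fluorescent dye | control set = ATP and no-ATP DMSO wells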
TAAR1 antagonist = human TAAR1 antagonism; CHO RD-HGA16 TAAR1, Fluo-8 calcium fluorescence, antagonist; inhibition, % at 3 µM; 1.5% of 360,000 active;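 active = inhibition above a per-plate cutoff, the mean inhibition of test compounds on that plate plus 3 SD, cut at about 49% in these data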
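Test system: RD-HGA16 CHO cells with stable hTAAR1 and Gα16 / Probe or stimulus: EC80 β-phenethylamine stimulus / Times: seeding 17-24 h prior, 75-min 37 °C, 30-min RT dye loading / Detection: Fluo-8 calcium-sensitive fluorescence / Read-out basis: % inhibition scaled between DMSO and EC80 PEA controls / Repeats: singlicate, one well per test compound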
OX1R antag-2 = antagonists of human orexin 1 receptor (OX1R); O43613; OX1R-expressing cells, FRET antagonist read-out; inhibition, % at 6.6 µM; 1.8% of 330,000 active; in the data active = inhibition mostly above about 38%, no sharp cut-off; inactive = mostly below about 40%
GPR7 antag = human neuropeptides B/W receptor 1 antagonism; P48145; GPR7-expressing cells, fluorescence antagonist assay; inhibition, % at 4.4 µM; 1.1% of 290,000 active; AID 1861; in the data active = inhibition above about 16%, passing the limit was not always enough;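 also: cells stimulated with the agonist NPW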
Target sequence (P48145 whole entry, looked up): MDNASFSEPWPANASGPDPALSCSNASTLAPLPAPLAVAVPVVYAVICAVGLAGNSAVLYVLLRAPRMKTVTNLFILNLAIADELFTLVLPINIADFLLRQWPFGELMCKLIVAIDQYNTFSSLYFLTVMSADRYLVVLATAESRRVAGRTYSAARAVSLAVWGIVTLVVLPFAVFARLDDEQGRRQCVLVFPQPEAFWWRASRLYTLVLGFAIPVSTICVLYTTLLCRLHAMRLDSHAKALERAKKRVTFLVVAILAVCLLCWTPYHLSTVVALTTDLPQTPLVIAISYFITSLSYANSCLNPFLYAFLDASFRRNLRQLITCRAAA
TAAR1 nonsel count = counter-screen for TAAR1 antagonists: nonselective antagonists | shares compounds with TAAR1 antagonist | counterscreen cell line, calcium fluorescence, antagonist mode | inhibition, % at 3 µM | 77% of 2,400 active | AID 651780; in the data active = inhibition above about 22%;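 also: CHO-Ga16 host cells stimulated with ATP at an EC80 level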
TAAR1 antag conf = human TAAR1 antagonism, confirmed. shares compounds with TAAR1 antagonist. TAAR1-expressing cells, fluorescence antagonist read-out. inhibition, % at 3 µM. 40% of 2,400 active. AID 651785; in the data active = inhibition above about 49%;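 also: CHO-Ga16 host cells challenged with agonist PEA near its EC80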
Ga16 nonsel ag = nonselective Ga16 agonist in TAAR1 antagonist counter-screen. shares compounds with TAAR1 antagonist. Ga16-expressing cells, calcium fluorescence, agonist counterscreen. activation, % at 3 µM. 18% of 2,400 active. AID 651953; in the data active = activation above about 12%
TAAR1 ag count = counter-screen for human TAAR1 antagonists: TAAR1 agonists | shares compounds with TAAR1 antagonist | hTAAR1 cell line, fluorescence activation, agonist mode | activation, % at 3 µM | 2% of 2,400 active; in the data active = activation above about 37%;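 also: CHO cells stably expressing TAAR1 with calcium dye readout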
Hits are given with their value; i = inactive; nt = not tested or not shown.

SMILES | TAAR1 agonist | OX1R antag-1 | CHO parental Ca | TAAR1 antagonist | OX1R antag-2 | GPR7 antag | TAAR1 nonsel count | TAAR1 antag conf | Ga16 nonsel ag | TAAR1 ag count
CCCCNc1c(-c2ccc(OC)c(SC(C)CC)c2)nc2ccc(C)cn12 (stereo not drawn) | i | 87 | 94 | 91 | 60 | nt | 46 | 58 | i | i
COc1ccc(-c2ccc(C(=O)Nc3cc(OC)c(OC)c(OC)c3)c3occc23)c(C)c1 | i | nt | nt | 61 | nt | nt | 30 | 49 | i | i
CCn1c(NC(=O)c2cccc(Cn3cc(Cl)cn3)c2)nc2ccccc21 | i | i | i | 66 | i | i | 26 | i | i | i
Oc1ccc(C=NNC(=S)Nc2cccnc2)nc1 | i | nt | nt | i | nt | nt | nt | nt | nt | nt
CCN(CC)S(=O)(=O)c1ccc(OC)c(NC(=O)C(C)Oc2ccc3c(C)cc(=O)oc3c2)c1 (stereo not drawn) | i | i | i | 103 | i | i | i | i | i | i
COc1ccc(OC)c(NC(=O)COc2cc(O)c3c(c2)OC(C)(C)CC3=O)c1 | i | nt | nt | i | nt | nt | nt | nt | nt | nt
COc1ccc(/C=N/NC(=O)c2cccnc2)cc1COc1ccc([N+](=O)[O-])c(C)c1 | i | i | i | 64 | i | i | 38 | 53 | 12 | i
COc1ccc(OC)c(S(=O)(=O)CC(=O)c2cc3ccccc3oc2=O)c1 | i | nt | nt | i | nt | nt | nt | nt | nt | nt
Oc1ccc(C[C@H]2CNC(=S)N2C[C@H]2CCCN2C[C@H](Cc2ccccc2)N2C[C@H](Cc3ccc(O)cc3)N(CC3CCCCCC3)C2=S)cc1 | i | nt | nt | i | nt | nt | nt | nt | nt | nt
CCC(=O)N1Cc2cc(C(=O)Nc3nccs3)nc(-c3cccc(-c4ccccc4OC)c3)c2[C@@H]1CCO | i | nt | nt | 73 | nt | nt | 29 | i | i | i
O=C1COc2ccccc2C(c2nc3ccccc3[nH]2)N1Cc1ccccc1 (stereo not drawn) | i | nt | nt | i | nt | nt | nt | nt | nt | nt
COc1ccc(CCN2C(=O)c3cccc4c(C(=O)N5CCCCC5)ccc(c34)C2=O)cc1OC | i | i | i | 61 | i | i | 36 | 61 | 12 | i
O=C(Nc1cccc(S(=O)(=O)N2CCCCCC2)c1)c1cncc(Br)c1 | i | i | i | 61 | i | nt | 37 | 53 | i | i
C[C@@H]1COc2cccc(NC3CC3)c2S(=O)(=O)N1 | i | nt | nt | i | nt | nt | nt | nt | nt | nt
CCOC(=O)N(C)[C@H]1C[C@H]2c3cc(-c4ccccc4C)ccc3CCN2C[C@H]1[C@H](C)O | i | nt | nt | i | nt | nt | nt | nt | nt | nt
COc1ccc(C(=O)COC(=O)C(CCCCN2C(=O)C3C4C=CC(C4)C3C2=O)N2C(=O)C3C4C=CC(C4)C3C2=O)cc1 (stereo not drawn) | i | i | i | 59 | i | i | 33 | 51 | i | i
Nc1ncnc2c1ncn2[C@@H]1O[C@H](CNC(=O)[C@@H](N)Cc2ccc(C(=O)c3ccccc3)cc2)[C@@H](O)[C@H]1O | i | nt | nt | i | nt | nt | nt | nt | nt | nt
O=C(COC(=O)/C=C/c1ccccc1Cl)NCCNC(=O)COC(=O)/C=C/c1ccccc1Cl | i | i | i | i | i | i | nt | nt | nt | nt
Cc1ccc(S(=O)(=O)Nc2ccc3c(c2)C(=O)N([C@@H](C)CO)C[C@@H](C)[C@@H](CN(C)CC2CC2)OCCCC[C@@H](C)O3)cc1 | i | nt | nt | i | nt | nt | nt | nt | nt | nt
Cc1c(Cl)cccc1NC(=S)N1CCCN(Cc2ccccc2F)C1 | i | i | i | i | i | i | nt | nt | nt | nt
COc1cc(/C=C2\SC(=S)N(CCCCC(=O)O)C2=O)ccc1OS(=O)(=O)c1ccc(C)cc1 | i | i | i | 65.1 | i | nt | 49.8 | 49.6 | 12.0 | i
CCOC(=O)c1c2c3c(cccc3n(C)c1=O)C(=O)c1ccccc1-2 | i | i | i | i | i | i | nt | nt | nt | nt
CC(C)CCOc1ccc(C(=O)NNC(=O)CNC(=O)c2ccccc2F)cc1 | i | i | i | i | i | nt | nt | nt | nt | nt
CCOCCCNC(=O)c1ccc(CS(=O)(=O)Cc2cccc(C)c2)o1 | i | i | i | i | i | i | nt | nt | nt | nt
Cc1sc2ncnc(N3CCC(C(=O)NNC(=O)COc4cccc(C(F)(F)F)c4)CC3)c2c1C | i | i | i | 64 | i | nt | 28 | i | i | i
SMILES | TAAR1 agonist | OX1R antag-1 | CHO parental Ca | TAAR1 antagonist | OX1R antag-2 | GPR7 antag | TAAR1 nonsel count | TAAR1 antag conf | Ga16 nonsel ag | TAAR1 ag count
O=C1OC[C@H]2CCCN2C(=O)[C@@H](CC(=O)N(CCO)Cc2ccccc2)C/C=C\C[C@@H]1Cc1ccc(F)cc1 | i | i | i | 57 | i | nt | 25 | i | i | i
Cc1cc(C[n+]2ncsc2N)c2ncccc2c1 | i | i | i | i | i | i | nt | nt | nt | nt
COC(=O)C(c1ccccc1)C(CC(=O)c1ccccc1)c1ccccc1 (stereo not drawn) | i | nt | nt | 76 | nt | nt | i | i | i | i
Cc1ccc2nc(/C(C#N)=C\c3ccc([N+](=O)[O-])o3)[nH]c2c1 | i | i | i | i | i | i | nt | nt | nt | nt
Oc1ccccc1-c1nnc(-c2ccc(C(F)(F)F)cc2)o1 | i | i | i | i | i | i | nt | nt | nt | nt
NC(=O)c1nsc(C(=O)N(c2ccccc2F)C(C(=O)NCc2ccccc2)c2ccc(O)cc2)c1N (stereo not drawn) | i | i | i | 78 | i | i | 36 | i | i | i
COC(=O)CCCn1cc(CN2CC(N3CCN(CCN(C)C)CC3)CS2(=O)=O)nn1 (stereo not drawn) | i | nt | nt | i | nt | nt | nt | nt | nt | nt
Cc1ccc(C)c(NC(=O)c2nnn(Cc3ccccc3)c2N)c1 | i | i | i | i | i | i | nt | nt | nt | nt
Cc1ncc([N+](=O)[O-])n1CC(=O)Nc1ccccc1Cl | i | nt | nt | i | nt | nt | nt | nt | nt | nt
COc1ccccc1S(=O)(=O)Cc1ccc(C(=O)N2CCN(c3ccc(C)cc3)C(C)C2)o1 (stereo not drawn) | i | i | i | i | i | i | nt | nt | nt | nt
C[C@H]1CN([C@@H](C)CO)C(=O)c2cc(Br)cnc2O[C@H]1CN(C)C(=O)c1ccc2c(c1)OCO2 | i | nt | nt | i | nt | nt | nt | nt | nt | nt
CC1CCCCC12NC(=O)N(CC(=O)OCc1cccc(F)c1)C2=O (stereo not drawn) | i | i | i | i | i | nt | nt | nt | nt | nt
N#Cc1cccc(NC(=O)c2cc(C3CCCCN3C(=O)CCCc3ccccc3)on2)c1 (stereo not drawn) | i | nt | nt | 61 | nt | nt | 34 | 54 | i | i
